Reference: ChEMBL document CHEMBL1159311, “Antiinflammatory constituents of Celastrus orbiculatus inhibit the NF-kappaB activation and NO production” (J Nat Prod, 2002)

Assays:
RAW264.7 [1] = assay: Antiinflammatory activity against mouse RAW264.7 cells assessed as inhibition of LPS-induced NO production […] assessed after 24 hrs by Griess reagent assay; type: functional, cell-based
Procedure, shortened: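 RAW264.7 cells were seeded at 1 × 10^5 cells/well and held 3 h. They were then stimulated with LPS (1 µg/mL) for 24 h with or without compound. Supernatant nitrite was measured by Griess reaction: equal volumes of supernatant and reagent (0.1% N-(1-naphthyl)ethylenediamine and 1% sulfanilamide in 5% phosphoric acid, 1:1), absorbance at 570 nm. Values were quantified against a sodium nitrite standard curve. Aminoguanidine served as reference. IC50 reported. Viability was checked by MTT.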

RAW264.7 [2] = assay: Antiinflammatory activity against mouse RAW264.7 cells assessed as inhibition of LPS-induced NF-kappaB activation […] assessed after 24 hrs by SEAP reporter gene assay; type: functional, cell-based
Procedure, shortened: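 RAW264.7 cells stably carrying a plasmid with eight κB elements driving SEAP were seeded at 5 × 10^4 cells/well and held 3 h at 37 °C. Cells then received test compounds at various concentrations together with LPS (1 µg/mL) for 24 h. Supernatant was heated 65 °C for 5 min, then mixed with 2× SEAP buffer (2 M diethanolamine, 1 mM MgCl2, 20 mM L-homoarginine) for 10 min at 37 °C. p-Nitrophenyl phosphate substrate was added, incubated at 37 °C, and A405 read. Dose-response IC50 reported.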

| Compound | IC50 (RAW264.7 [1]) | IC50 (RAW264.7 [2]) |
| --- | --- | --- |
| N=C(N)NN [PIMAGEDINE] | 16.3 µM |  |
| CC(=O)O[C@@H]1[C@@H]2[C@@H](OC(=O)c3ccco3)[C@]3(OC2(C)C)[C@H](C)CC[C@H](OC(C)=O)[C@@]3(C)[C@H]1OC(=O)c1ccco1 [ORBICULIN H] | 50.4 µM | 33.5 µM |
| CC(=O)O[C@H]1[C@@H](OC(=O)c2ccco2)C[C@@H](C)[C@]23OC(C)(C)[C@H](C[C@H](OC(=O)c4ccccc4)[C@]12C)[C@H]3OC(=O)c1ccco1 [ORBICULIN F] | > 300 µM | > 300 µM |
| CC(=O)O[C@H]1CC[C@@H](C)[C@]23OC(C)(C)[C@H](C[C@H](OC(=O)c4ccco4)[C@]12C)[C@H]3OC(=O)c1ccco1 [ORBICULIN D] | 43.6 µM | 36.7 µM |
| CC1=C(O)C(=O)C=C2C1=CC=C1[C@@]2(C)CC[C@@]2(C)[C@@H]3C[C@](C)(C(=O)O)CC[C@]3(C)CC[C@]12C [CELASTROL] | 0.23 µM | 0.27 µM |
| CC(=O)O[C@H]1C[C@@H](C)[C@]23OC(C)(C)[C@H](C[C@H](OC(=O)c4ccccc4)[C@]2(C)[C@H]1OC(C)=O)[C@H]3OC(=O)c1ccco1 [ORBICULIN E] | > 300 µM | > 300 µM |
| CC(=O)O[C@H]1C[C@@H](C)[C@]23OC(C)(C)[C@H](C[C@H](OC(=O)c4ccccc4)[C@]2(C)[C@H]1OC(C)=O)[C@H]3OC(=O)c1ccccc1 [ORBICULIN A] | > 300 µM | > 300 µM |
| CC(=O)O[C@H]1[C@@H](OC(=O)c2ccco2)C[C@@H](C)[C@]23OC(C)(C)[C@H](C[C@H](OC(=O)c4ccco4)[C@]12C)[C@H]3OC(=O)c1ccco1 [ORBICULIN I] | 51.2 µM | 61.5 µM |
| CC1(C)CCC[C@@]2(C)C1=C(O)C(=O)c1cc(O)c(O)cc12 [CELAPHANOL A] | 32.6 µM | 18.2 µM |
